Molecular target: Muscarinic acetylcholine receptor M3 (Homo sapiens, UniProt P20309)
Assay: Antagonist potency at human muscarinic acetylcholine M3 receptor expressed in CHO cells assessed as inhibition of Ach-induced calcium mobilization by FLIPR analysis relative to control
Summary of the method: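 Human M3 receptor in CHO cells, ACh-stimulated calcium mobilization by FLIPR. pA2 derived from the ratio of the ACh EC50 with and without antagonist. Run only where the IC50 was below 10 nM. Values above 11 could not be determined accurately.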

Sequence of Muscarinic acetylcholine receptor M3 (P20309 whole entry): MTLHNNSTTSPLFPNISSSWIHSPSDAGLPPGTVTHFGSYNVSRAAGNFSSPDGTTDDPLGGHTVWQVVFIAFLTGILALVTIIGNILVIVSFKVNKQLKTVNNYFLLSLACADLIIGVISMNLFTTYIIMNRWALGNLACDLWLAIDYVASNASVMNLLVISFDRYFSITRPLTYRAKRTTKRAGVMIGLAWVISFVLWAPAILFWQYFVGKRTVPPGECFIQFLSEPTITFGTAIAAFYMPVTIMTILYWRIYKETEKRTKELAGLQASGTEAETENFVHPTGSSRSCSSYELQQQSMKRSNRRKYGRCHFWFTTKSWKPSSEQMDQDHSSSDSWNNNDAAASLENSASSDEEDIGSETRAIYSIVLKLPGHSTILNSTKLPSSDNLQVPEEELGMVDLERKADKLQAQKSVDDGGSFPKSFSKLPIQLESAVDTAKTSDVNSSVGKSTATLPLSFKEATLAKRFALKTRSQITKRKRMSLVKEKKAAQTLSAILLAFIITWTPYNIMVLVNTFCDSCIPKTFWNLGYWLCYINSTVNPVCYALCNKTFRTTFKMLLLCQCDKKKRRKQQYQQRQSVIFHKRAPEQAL

| Compound | Kd |
| --- | --- |
| CCC[N+]1(C)C2CCC1CC(CC(C#N)(c1ccccc1)c1ccccc1)C2 (stereo not drawn) | 0.0501 nM |
| COCCOCC[N+]1(C)C2CCC1CC(CC(C#N)(c1ccccc1)c1ccccc1)C2 (stereo not drawn) | 0.631 nM |
| C[N+]1(CC2CC2)C2CCC1CC(CC(C#N)(c1ccccc1)c1ccccc1)C2 (stereo not drawn) | 0.0501 nM |
| CC[N+]1(C)C2CCC1CC(CC(C#N)(c1ccccc1)c1ccccc1)C2 (stereo not drawn) | 0.0501 nM |
| C[N+]1(CCO)C2CCC1CC(CC(C#N)(c1ccccc1)c1ccccc1)C2 (stereo not drawn) | 0.158 nM |
| C=CC[N+]1(C)C2CCC1CC(CC(C#N)(c1ccccc1)c1ccccc1)C2 (stereo not drawn) | 1.26 nM |
| COCC[N+]1(C)C2CCC1CC(CC(C#N)(c1ccccc1)c1ccccc1)C2 (stereo not drawn) | 0.501 nM |
| C[N+]1(CCCC#N)C2CCC1CC(CC(C#N)(c1ccccc1)c1ccccc1)C2 (stereo not drawn) | 0.158 nM |

— BindingDB's records for doi:10.1016/j.bmcl.2012.02.015 (Glaxosmithkline, 2012)
